Experimental data reported in article PMC4516694 (Bioorganic & medicinal chemistry, 2015).
Blank lines part the entries; values can stand above or below the molecule they belong to.

Tests used:
[1] = biological target: T1, transfected human CRF1 receptors in HEK293T cells (Homo sapiens, UniProt P34998); test: In vitro competition binding assay at 23 °C vs. [125I]-Tyr0-sauvagine; conditions: for Ki: Ki (nM) ± SEM, vs. [125I]-Tyr0-sauvagine, HEK293T cell membranes
T1 sequence (P34998 24-415): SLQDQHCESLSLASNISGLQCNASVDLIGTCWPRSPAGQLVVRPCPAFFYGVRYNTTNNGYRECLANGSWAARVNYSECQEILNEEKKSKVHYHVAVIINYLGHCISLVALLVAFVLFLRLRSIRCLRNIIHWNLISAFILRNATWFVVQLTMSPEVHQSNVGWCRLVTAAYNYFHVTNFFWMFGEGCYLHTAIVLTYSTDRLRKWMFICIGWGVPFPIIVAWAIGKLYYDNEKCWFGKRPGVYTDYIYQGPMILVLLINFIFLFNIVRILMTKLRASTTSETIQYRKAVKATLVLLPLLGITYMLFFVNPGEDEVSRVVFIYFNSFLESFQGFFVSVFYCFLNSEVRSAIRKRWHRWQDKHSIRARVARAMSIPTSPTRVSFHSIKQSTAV
Outline: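 Human CRF1 plasmid transiently lipofected into HEK293T (DMEM, 10% FBS, grown to 75% confluency); cells harvested 48 h post-transfection; membranes homogenized in pH 7.2 HEPES/MgCl2/EGTA/BSA/aprotinin buffer. ~80 pM [125I]sauvagine plus test compound (10−13–10−5 M final), 2 h, 23 °C; filtered over polyethyleneamine-soaked filters and cold-washed. Triplicates; Ki by one-site competition fit (Kd 0.5 nM); ratios from Ki values.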

[2] = biological target: CRF1 receptor; conditions: read-out: Ki, previously reported value; cited from earlier work
[3] = tested on: CRF1 receptor; test: Non-human primate microPET imaging; assay type: in vivo, male cynomolgus monkey; conditions: anesthetized cynomolgus monkey
Outline: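 Male cynomolgus monkey on a Siemens MicroPET Focus 220. A Co-57 point-source transmission scan was used for attenuation correction. F-18 radiotracer given by saphenous vein injection, then dynamic imaging for 120 min.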

[4] = Rat microPET imaging; assay type: in vivo, male Sprague-Dawley rat; conditions: anesthetized rat
Outline: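 One male Sprague-Dawley rat on an Inveon microPET/CT: isoflurane induction at 3–4%, maintained at 1–1.5% by nose cone. Prone, warmed with circulating air; Co-57 transmission scan for attenuation correction. F-18 radiotracer given by tail vein injection, then dynamic imaging for 60 min.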

Ki ([1]; 23 °C): 0.47 ± 0.08 nM
Structure (SMILES): CCCN(CCC)c1cc(C)nc2c(-c3ccc(Cl)cc3Cl)c(C)nn12 [Compound 21, 3-(2,4-dichlorophenyl)-2,5-dimethyl-N,N-dipropylpyrazolo[1,5-a]pyrimidin-7-amine]

Ki ([1]; 23 °C): 0.46 ± 0.06 nM
Structure (SMILES): CCCCN(CC)c1cc(C)nc2c(-c3ccc(Cl)cc3Cl)c(C)nn12 [Compound 22, N-butyl-3-(2,4-dichlorophenyl)-N-ethyl-2,5-dimethylpyrazolo[1,5-a]pyrimidin-7-amine]
Ki [2]: 0.9 ± 0.1 nM

decrease in affinity relative to compounds 27, 28, 29 and 30 ([1]; 23 °C): ≥ 10 fold | Ki ([1]; 23 °C): 12.4 ± 1.06 nM | fold loss of affinity relative to 29 ([1]; ratio of Ki values, Table 1): ~ 26 fold | fold loss of affinity upon changing 28 to 26 ([1]; ratio of Ki values, Table 1): ~12 fold | fold lower binding affinity than 27 or 28 ([1]; ratio of Ki values, Table 1): 10 – 12 fold
Structure (SMILES): Cc1cc(N(C)CCOCCF)n2nc(C)c(-c3ccc(Cl)cc3Cl)c2n1 [Compound 26, 3-(2,4-dichlorophenyl)-N-(2-(2-fluoroethoxy)ethyl)-N,2,5-trimethylpyrazolo[1,5-a]pyrimidin-7-amine]

Ki ([1]; 23 °C): 1.17 ± 0.07 nM | fold loss of affinity relative to 29 ([1]; ratio of Ki values, Table 1): ~ 2.5 fold
Structure (SMILES): CCN(CCOCCF)c1cc(C)nc2c(-c3ccc(Cl)cc3Cl)c(C)nn12 [Compound 27, 3-(2,4-dichlorophenyl)-N-ethyl-N-(2-(2-fluoroethoxy)ethyl)-2,5-dimethylpyrazolo[1,5-a]pyrimidin-7-amine]

Ki ([1]; 23 °C): 1.07 ± 0.21 nM | fold loss of affinity relative to 29 ([1]; ratio of Ki values, Table 1): ~ 2.3 fold
Structure (SMILES): Cc1cc(N(C)CCCCF)n2nc(C)c(-c3ccc(Cl)cc3Cl)c2n1 [Compound 28, 3-(2,4-dichlorophenyl)-N-(4-fluorobutyl)-N,2,5-trimethylpyrazolo[1,5-a]pyrimidin-7-amine]

Ki ([1]; 23 °C): 0.47 ± 0.1 nM
Structure (SMILES): CCN(CCCCF)c1cc(C)nc2c(-c3ccc(Cl)cc3Cl)c(C)nn12 [Compound 29, 3-(2,4-dichlorophenyl)-N-ethyl-N-(4-fluorobutyl)-2,5-dimethylpyrazolo[1,5-a]pyrimidin-7-amine]

Ki ([1]; 23 °C): 0.59 ± 0.04 nM
Structure (SMILES): Cc1cc(N(CCF)CCCCF)n2nc(C)c(-c3ccc(Cl)cc3Cl)c2n1 [Compound 30, 3-(2,4-dichlorophenyl)-N-(4-fluorobutyl)-N-(2-fluoroethyl)-2,5-dimethylpyrazolo[1,5-a]pyrimidin-7-amine]

radioactivity uptake in the skull and sphenoid region / defluorination ([3]; microPET TACs): rapid uptake and then a steady washout
Structure (SMILES): Cc1cc(N(C)CCOCC[18F])n2nc(C)c(-c3ccc(Cl)cc3Cl)c2n1 [[^18F]26, 3-(2,4-dichlorophenyl)-N-(2-(2-[^18F]fluoroethoxy)ethyl)-N,2,5-trimethylpyrazolo[1,5-a]pyrimidin-7-amine]
brain uptake and washout compared with the other radiotracers ([3]; microPET TACs): entered the brain more rapidly and washed out more rapidly

radioactivity uptake in the skull and sphenoid region / defluorination ([3]; microPET TACs): rapid uptake and then a steady washout | specific binding in brain (high vs low CRF1 receptor density regions) ([3]; microPET TACs): little or no specific binding | time of peak brain uptake ([3]; microPET TACs): 5 to 15 min
Structure (SMILES): CCN(CCOCC[18F])c1cc(C)nc2c(-c3ccc(Cl)cc3Cl)c(C)nn12 [[^18F]27, 3-(2,4-dichlorophenyl)-N-ethyl-N-(2-(2-[^18F]fluoroethoxy)ethyl)-2,5-dimethylpyrazolo[1,5-a]pyrimidin-7-amine]

brain penetrance ([3]; microPET): brain penetrance was achieved | specific binding in brain (high vs low CRF1 receptor density regions) ([3]; microPET TACs): little or no specific binding | liver uptake (SUV) ([4]; at 3 min, tail vein injection): 5.4 SUV | brain uptake (SUV) ([4]; at 5 min, tail vein injection): 2 SUV | brain penetrance ([4]; microPET): brain penetrance was achieved | stability to defluorination (bone visualization) ([4]; microPET): stable to defluorination
Structure (SMILES): Cc1cc(N(C)CCCC[18F])n2nc(C)c(-c3ccc(Cl)cc3Cl)c2n1 [[^18F]28, 3-(2,4-dichlorophenyl)-N-(4-[^18F]fluorobutyl)-N,2,5-trimethylpyrazolo[1,5-a]pyrimidin-7-amine]
radioactivity uptake in the skull and sphenoid region / defluorination ([3]; microPET TACs): high radioactivity uptake in the skull, and sphenoid bone and/or sphenoid sinus, suggests defluorination

brain uptake and washout compared with the other radiotracers ([3]; microPET TACs): very similar to that of [^18F]28
Structure (SMILES): [2H]C([2H])([18F])C([2H])([2H])C([2H])([2H])C([2H])([2H])N(C)c1cc(C)nc2c(-c3ccc(Cl)cc3Cl)c(C)nn12 [[^18F]28-d8, 3-(2,4-dichlorophenyl)-N-(4-[^18F]fluorobutyl-1,1,2,2,3,3,4,4-d8)-N,2,5-trimethylpyrazolo[1,5-a]pyrimidin-7-amine]
radioactivity uptake in the skull and sphenoid region / defluorination ([3]; microPET TACs): reduced somewhat relative to [^18F]28 but defluorination was not completely prevented

fold stronger binding affinity relative to [18F]28 [1]: ~ 2 fold | brain uptake and washout compared with the other radiotracers ([3]; microPET TACs): the overall amount of uptake was less
Structure (SMILES): CCN(CCCC[18F])c1cc(C)nc2c(-c3ccc(Cl)cc3Cl)c(C)nn12 [[^18F]29, 3-(2,4-dichlorophenyl)-N-ethyl-N-(4-[^18F]fluorobutyl)-2,5-dimethylpyrazolo[1,5-a]pyrimidin-7-amine]
radioactivity uptake in the skull and sphenoid region / defluorination ([3]; microPET TACs): less than that of [^18F]28 and [^18F]28-d8
